Experiments:
Format in all cases: functional, cell-based
[1] = Antiproliferative activity against mouse +SA cells by MTT assay; conditions: +SA cell
Summary of the method: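 Mouse +SA mammary epithelial cells in serum-free DMEM/F12 with BSA, transferrin, insulin and EGF. Compounds from DMSO stock conjugated to BSA (overnight, 37 °C); 0–40 µM, final DMSO <0.1%. MTT 0.42 mg/mL for 4 h at 37 °C, isopropanol solubilization, OD 570 nm. Cell number from a standard curve; IC50 by non-linear regression.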

[2] = system: MDA-MB-231; experiment: Antiproliferative activity against human MDA-MB-231 cells by MTT assay
Summary of the method: (§1)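 Cells plated at 8 × 10^3/well (MDA-MB-231) or 10^4/well (MCF7) in 96-well plates. Compounds fed in media with 5% FBS (MDA-MB-231) or 1% FBS (MCF7). MTT read-out of viable cells.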

[3] = system: MCF7; experiment: Antiproliferative activity against human MCF7 cells by MTT assay; summary of the method: as §1
[4] = system: MDA-MB-231; experiment: Antimigratory activity against human MDA-MB-231 cells after 24 hrs by wound-healing assay; conditions: MDA-MB-231, 24 h
Summary of the method: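 MDA-MB-231 in RPMI 1640 with 10% FBS grown to >95% confluent monolayer, scratched with a pipette tip and washed. Then 24 h exposure in 0.5% serum at five non-toxic concentrations in DMSO, triplicate, DMSO as negative control. Diff Quick fixed and stained; migrated cells counted in ≥3 random 40× fields. IC50 = concentration inhibiting migration of 50% of cells.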

IC50 [2] [µM] | IC50 [3] [µM] | IC50 [4] [µM] | SMILES | IC50 [1] [µM]
 |  |  | CC(C)=CCC/C(C)=C/CC/C(C)=C/CC[C@]1(C)CCc2c(CO)c(O)c(C)c(C)c2O1 | 2.6
 |  |  | CC(C)=CCC/C(C)=C/CC/C(C)=C/CC[C@]1(C)CCc2c3c(c(C)c(C)c2O1)OCN(CCCCCC(=O)O)C3 | 5
 |  |  | CCOC(CCN1COc2cc(C)c3c(c2C1)CC[C@@](C)(CC/C=C(\C)CC/C=C(\C)CCC=C(C)C)O3)OCC | 1
0.8 | > 20 |  | CC(C)=CCC/C(C)=C/CC/C(C)=C/CC[C@]1(C)CCc2c3c(c(C)c(C)c2O1)OCN(CC1CCNCC1)C3 | 4.6
 |  |  | CC(C)=CCC/C(C)=C/CC/C(C)=C/CC[C@]1(C)CCc2c3c(cc(C)c2O1)OCN(C)C3 | 1.3
 |  |  | CC(C)=CCC/C(C)=C/CC/C(C)=C/CC[C@]1(C)CCc2c3c(c(C)c(C)c2O1)OCN(CCCCC(=O)O)C3 | 1.8
 |  |  | C=CCN1COc2c(C)c(C)c3c(c2C1)CC[C@@](C)(CC/C=C(\C)CC/C=C(\C)CCC=C(C)C)O3 | 11.6
 |  |  | CC(C)=CCC/C(C)=C/CC/C(C)=C/CC[C@]1(C)CCc2cc(O)c(CO)c(C)c2O1 | 6.6
 |  |  | CC(C)=CCC/C(C)=C/CC/C(C)=C/CC[C@]1(C)CCc2c3c(c(C)c(C)c2O1)OCN(Cc1cccc([N+](=O)[O-])c1)C3 | 24.6
27.3 | > 20 |  | CC(C)=CCC/C(C)=C/CC/C(C)=C/CC[C@]1(C)CCc2c3c(c(C)c(C)c2O1)OCN(Cc1ccccc1)C3 | 2
 |  |  | COc1ccc(CCN2COc3cc4c(c(C)c3C2)O[C@](C)(CC/C=C(\C)CC/C=C(\C)CCC=C(C)C)CC4)cc1OC | 0.84
 |  |  | CC(C)=CCC/C(C)=C/CC/C(C)=C/CC[C@]1(C)CCc2cc3c(c(C)c2O1)CN(CCO)CO3 | 0.96
> 5 | 6 | 1.3 | CC(C)=CCC/C(C)=C/CC/C(C)=C/CC[C@]1(C)CCc2c3c(cc(C)c2O1)OCN(CCO)C3 | 4.2
 |  |  | CCOC(CCN1COc2c(C)c(C)c3c(c2C1)CC[C@@](C)(CC/C=C(\C)CC/C=C(\C)CCC=C(C)C)O3)OCC | 9.3
9.6 | > 20 | 8.1 | CC(C)=CCC/C(C)=C/CC/C(C)=C/CC[C@]1(C)CCc2c3c(c(C)c(C)c2O1)OCN(CCCO)C3 | 2.5
 |  |  | CC(C)=CCC/C(C)=C/CC/C(C)=C/CC[C@]1(C)CCc2c3c(c(C)c(C)c2O1)OCN(C1CCN(Cc2ccccc2)CC1)C3 | 8.7
 |  |  | CC(C)=CCC/C(C)=C/CC/C(C)=C/CC[C@]1(C)CCc2c3c(c(C)c(C)c2O1)OCN(CCO)C3 | 1.7
 |  |  | CC(C)=CCC/C(C)=C/CC/C(C)=C/CC[C@]1(C)CCc2c3c(cc(C)c2O1)OCN(Cc1cccc([N+](=O)[O-])c1)C3 | 29.1
 |  |  | CC(C)=CCC/C(C)=C/CC/C(C)=C/CC[C@]1(C)CCc2c3c(cc(C)c2O1)OCN(CCCCCC(=O)O)C3 | 5.1
 |  | > 40 | CC(C)=CCC/C(C)=C/CC/C(C)=C/CC[C@]1(C)CCc2cc(O)cc(C)c2O1 [DELTA-TOCOTRIENOL] | 
 |  |  | CC(C)=CCC/C(C)=C/CC/C(C)=C/CC[C@]1(C)CCc2c(CO)c(O)cc(C)c2O1 | > 20
 |  |  | CC(C)=CCC/C(C)=C/CC/C(C)=C/CC[C@]1(C)CCc2c3c(c(C)c(C)c2O1)OCN(C)C3 | 2.2
 |  |  | CC(C)=CCC/C(C)=C/CC/C(C)=C/CC[C@]1(C)CCc2c3c(cc(C)c2O1)OCN(CCCCC(=O)O)C3 | 11.9
